Read-outs that look alike come from different tables or passages of the source.
Tests used:
Tdp1 [1] = target: T1, Tdp1 (Homo sapiens, UniProt Q9NUW8); test: Tdp1 gel-based assay with recombinant human Tdp1 and N14Y DNA substrate; assay type: biochemical; settings: for Tdp1 inhibition (in words): highest tested concentration 333 μM
Tdp1 [2] = target: T1, Tdp1; test: SPR binding to immobilized Tdp1; settings: dilution series 0.39-50 μM
Summary of the method: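 Tdp1 (1 μM) was pre-bound for 20 min with 2 μM 3′-phosphate 14-mer oligo in 10 mM Na acetate pH 4.5 to shield active-site amines, then amine-coupled to a CM5 chip (~6000 RU), with a Tdp1-free reference surface. Test compound was injected at 30 μL/min, 25 °C, in 50 mM Tris/HCl pH 7.5, 80 mM KCl, 5% DMSO. Referencing used buffer cycles and a DMSO calibration; NaCl/DMSO regeneration.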

[3] = test system: N14Y oligomer (biotin-[…]-Tyr); test: SPR binding to immobilized tyrosyl-labeled oligonucleotide; settings: dilution series 0.39-50 μM

T1 sequence (Q9NUW8 whole entry): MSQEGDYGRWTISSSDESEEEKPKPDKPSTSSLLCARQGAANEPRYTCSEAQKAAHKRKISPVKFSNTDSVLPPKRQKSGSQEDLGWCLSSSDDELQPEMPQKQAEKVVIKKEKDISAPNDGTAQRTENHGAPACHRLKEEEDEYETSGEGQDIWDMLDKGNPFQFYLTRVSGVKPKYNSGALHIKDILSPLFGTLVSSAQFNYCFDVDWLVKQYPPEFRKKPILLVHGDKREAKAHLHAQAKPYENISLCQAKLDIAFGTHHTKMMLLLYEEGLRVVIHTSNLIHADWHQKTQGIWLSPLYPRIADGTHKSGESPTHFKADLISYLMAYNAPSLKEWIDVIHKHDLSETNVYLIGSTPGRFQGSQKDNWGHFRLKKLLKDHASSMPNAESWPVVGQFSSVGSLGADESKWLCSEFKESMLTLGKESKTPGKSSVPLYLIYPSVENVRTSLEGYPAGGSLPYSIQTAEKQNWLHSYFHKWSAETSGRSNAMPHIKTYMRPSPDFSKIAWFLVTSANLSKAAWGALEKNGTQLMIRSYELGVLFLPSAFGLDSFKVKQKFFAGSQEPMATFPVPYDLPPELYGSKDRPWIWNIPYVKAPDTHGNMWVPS

| IC50 (Tdp1 [1]) | Tdp1 inhibition (in words) (Tdp1 [1]) | Compound | other results |
| --- | --- | --- | --- |
| – | – | O=C1NC(=S)/C(=C/c2ccc(P(=O)(O)O)cc2)S1 [Compound 74, (Z)-(4-((2-Oxo-4-thioxothiazolidin-5-ylidene)methyl)phenyl)-phosphonic Acid] | fold improvement in potency over 44 (Tdp1 [1]; Tdp1 IC50 vs compound 44): 7.3 fold |
| 111 to 333 µM | – | O=C1NC(=O)/C(=C/c2ccc(O)c(O)c2)S1 [Compound 39, (Z)-5-(3,4-Dihydroxybenzylidene)thiazolidine-2,4-dione] | – |
| – | completely inactive | N#CC(C#N)=Cc1cc(O)c(O)c(O)c1 [Compound 7] | – |
| – | completely inactive | N#C/C(=C\c1ccc(O)c(O)c1)C(=O)O [Compound 4] | – |
| – | – | (Z)-5-(2-Bromobenzylidene)-4-thioxothiazolidin-2-one [Compound 62] | IC50 (Tdp1 [1]; read-out: Tdp1 IC50, recombinant human Tdp1, gel-based assay): 30 ± 12 µM |
| 111 to 333 µM | – | O=C1NC(=S)N(Cc2ccccc2)/C1=C\c1ccc(F)cc1 [Compound 37, (Z)-1-Benzyl-5-(4-fluorobenzylidene)-2-thioxoimidazolidin-4-one] | – |
| 111 to 333 µM | – | O=C1/C(=C/c2ccc3[nH]ccc3c2)NC(=S)N1c1ccccc1 [Compound 34, (Z)-5-((1H-Indol-5-yl)methylene)-3-phenyl-2-thioxoimidazolidin-4-one] | – |
| – | completely inactive | N#C/C(=C\c1ccc(O)c(O)c1)C(=O)NCc1ccccc1 [Compound 6] | – |
| – | – | O=C1NC(=S)/C(=C/c2ccc(O)c(O)c2O)S1 [Compound 50, (Z)-4-Thioxo-5-(2,3,4-trihydroxybenzylidene)thiazolidin-2-one] | binding to Tdp1 (SPR) (Tdp1 [2]): concentration-dependent binding; binding to N14Y oligomer (SPR) [3]: No binding |
| – | completely inactive | N#C/C(=C\c1ccc(O)c(O)c1)C(N)=O [Compound 5] | – |
